Key:
[1] = Partition coefficient, log P in phosphate buffer solution at pH 7.4; assay type: physicochemical
Method in brief: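 Shake-flask partition: 50 µM [¹²⁵I]-labelled compound in phosphate buffer pH 7.4 was mixed with 2 mL n-octanol. Each phase was γ-counted, P was taken as the octanol/buffer activity ratio, and log P was reported.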

[2] = Biodistribution in tumor of C57BL/6 mouse bearing mouse B16-F0 cells at 0.74 to 0.92 MBq, iv after 1 hr; assay type: ADME, organism-based, Neoplasm; conditions: in vivo
Method in brief: (§1)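 [¹²⁵I]-labelled compound given iv by tail vein (0.1 µmol per mouse) to male C57BL6 mice bearing s.c. B16-F0 flank tumours (5 × 10⁵ cells in PBS). Two mice per time point were killed by CO₂, frozen in liquid nitrogen and cut into 40 µm cryosections, eight slices per mouse. Slice radioactivity was read on a multiwire proportional counter, converted to kBq/g and reported as %ID/g.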

[3] = Biodistribution in tumor of C57BL/6 mouse bearing mouse B16-F0 cells at 0.74 to 0.92 MBq, iv after 3 hrs; assay type: ADME, organism-based, Neoplasm; conditions: in vivo; method in brief: as §1
[4] = Biodistribution in tumor of C57BL/6 mouse bearing mouse B16-F0 cells at 0.74 to 0.92 MBq, iv after 6 hrs; assay type: ADME, organism-based, Neoplasm; conditions: in vivo; method in brief: as §1
[5] = Biodistribution in tumor of C57BL/6 mouse bearing mouse B16-F0 cells at 0.74 to 0.92 MBq, iv after 24 hrs; assay type: ADME, organism-based, Neoplasm; conditions: in vivo; method in brief: as §1
[6] = Biodistribution in tumor of C57BL/6 mouse bearing mouse B16-F0 cells at 0.74 to 0.92 MBq, iv after 72 hrs; assay type: ADME, organism-based, Neoplasm; conditions: in vivo; method in brief: as §1
[7] = Ratio of drug level in tumor to liver of C57BL/6 mouse bearing mouse B16-F0 cells at 0.74 to 0.92 MBq, iv after 6 hrs; assay type: ADME, organism-based; conditions: in vivo
Method in brief: (§2)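 Tumour and organ radioactive concentrations came from whole-body cryosection counting (40 µm slices, eight per mouse, two mice per time) after tail-vein injection of the [¹²⁵I]-labelled compound (0.1 µmol) into male C57BL6 mice bearing s.c. B16-F0 melanoma. Each value is the ratio of the tumour concentration to the organ concentration.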

[8] = Ratio of drug level in tumor to lung of C57BL/6 mouse bearing mouse B16-F0 cells at 0.74 to 0.92 MBq, iv after 1 hr; assay type: ADME, organism-based; conditions: in vivo; method in brief: as §2
[9] = Ratio of drug level in tumor to lung of C57BL/6 mouse bearing mouse B16-F0 cells at 0.74 to 0.92 MBq, iv after 6 hrs; assay type: ADME, organism-based; conditions: in vivo; method in brief: as §2
[10] = Ratio of drug level in tumor to brain of C57BL/6 mouse bearing mouse B16-F0 cells at 0.74 to 0.92 MBq, iv after 1 hr; assay type: ADME, organism-based; conditions: in vivo; method in brief: as §2
[11] = Ratio of drug level in tumor to brain of C57BL/6 mouse bearing mouse B16-F0 cells at 0.74 to 0.92 MBq, iv after 3 hrs; assay type: ADME, organism-based; conditions: in vivo; method in brief: as §2
Brain = assay: Biodistribution in brain of C57BL/6 mouse bearing mouse B16-F0 cells at 0.74 to 0.92 MBq, iv after 1 hr; assay type: ADME, organism-based; conditions: in vivo
Method in brief: (§3)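 Male C57BL6 mice with s.c. left-flank B16-F0 melanoma (5 × 10⁵ cells in PBS). Two mice per time point frozen in liquid nitrogen after CO₂ sacrifice. Eight 40 µm whole-body cryosections per mouse read by multiwire proportional counter. cpm/mm² converted to kBq/g and expressed as %ID/g.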

[12] = Biodistribution in intestinal content of C57BL/6 mouse bearing mouse B16-F0 cells at 0.74 to 0.92 MBq, iv after 6 hrs; assay type: ADME, organism-based; conditions: in vivo; method in brief: as §3
[13] = Biodistribution in Stomach content of C57BL/6 mouse bearing mouse B16-F0 cells at 0.74 to 0.92 MBq, iv after 1 hr; assay type: ADME, organism-based; conditions: in vivo; method in brief: as §3
[14] = Biodistribution in Stomach content of C57BL/6 mouse bearing mouse B16-F0 cells at 0.74 to 0.92 MBq, iv after 3 hrs; assay type: ADME, organism-based; conditions: in vivo; method in brief: as §3
[15] = Biodistribution in Stomach content of C57BL/6 mouse bearing mouse B16-F0 cells at 0.74 to 0.92 MBq, iv after 6 hrs; assay type: ADME, organism-based; conditions: in vivo; method in brief: as §3
Liver [16] = assay: Biodistribution in liver of C57BL/6 mouse bearing mouse B16-F0 cells at 0.74 to 0.92 MBq, iv after 1 hr; assay type: ADME, organism-based; conditions: in vivo; method in brief: as §3
Liver [17] = assay: Biodistribution in liver of C57BL/6 mouse bearing mouse B16-F0 cells at 0.74 to 0.92 MBq, iv after 6 hrs; assay type: ADME, organism-based; conditions: in vivo; method in brief: as §3
Muscle tissue = assay: Biodistribution in muscle of C57BL/6 mouse bearing mouse B16-F0 cells at 0.74 to 0.92 MBq, iv after 1 hr; assay type: ADME, organism-based; conditions: in vivo; method in brief: as §3
Pancreas = assay: Biodistribution in pancreas of C57BL/6 mouse bearing mouse B16-F0 cells at 0.74 to 0.92 MBq, iv after 1 hr; assay type: ADME, organism-based; conditions: in vivo; method in brief: as §3
Lung [18] = assay: Biodistribution in lung of C57BL/6 mouse bearing mouse B16-F0 cells at 0.74 to 0.92 MBq, iv after 1 hr; assay type: ADME, organism-based; conditions: in vivo; method in brief: as §3
Lung [19] = assay: Biodistribution in lung of C57BL/6 mouse bearing mouse B16-F0 cells at 0.74 to 0.92 MBq, iv after 6 hrs; assay type: ADME, organism-based; conditions: in vivo; method in brief: as §3
Spleen [20] = assay: Biodistribution in spleen of C57BL/6 mouse bearing mouse B16-F0 cells at 0.74 to 0.92 MBq, iv after 1 hr; assay type: ADME, organism-based; conditions: in vivo; method in brief: as §1
Spleen [21] = assay: Biodistribution in spleen of C57BL/6 mouse bearing mouse B16-F0 cells at 0.74 to 0.92 MBq, iv after 3 hrs; assay type: ADME, organism-based; conditions: in vivo; method in brief: as §1
Kidney [22] = assay: Biodistribution in kidney of C57BL/6 mouse bearing mouse B16-F0 cells at 0.74 to 0.92 MBq, iv after 1 hr; assay type: ADME, organism-based; conditions: in vivo; method in brief: as §3
Kidney [23] = assay: Biodistribution in kidney of C57BL/6 mouse bearing mouse B16-F0 cells at 0.74 to 0.92 MBq, iv after 3 hrs; assay type: ADME, organism-based; conditions: in vivo; method in brief: as §3
Blood [24] = assay: Biodistribution in blood of C57BL/6 mouse bearing mouse B16-F0 cells at 0.74 to 0.92 MBq, iv after 3 hrs; assay type: ADME, organism-based; conditions: in vivo; method in brief: as §3
Blood [25] = assay: Biodistribution in blood of C57BL/6 mouse bearing mouse B16-F0 cells at 0.74 to 0.92 MBq, iv after 6 hrs; assay type: ADME, organism-based; conditions: in vivo; method in brief: as §3
Thyroid gland [26] = assay: Biodistribution in thyroid of C57BL/6 mouse bearing mouse B16-F0 cells at 0.74 to 0.92 MBq, iv after 6 hrs; assay type: ADME, organism-based; conditions: in vivo; method in brief: as §1
Thyroid gland [27] = assay: Biodistribution in thyroid of C57BL/6 mouse bearing mouse B16-F0 cells at 0.74 to 0.92 MBq, iv after 24 hrs; assay type: ADME, organism-based; conditions: in vivo; method in brief: as §1
[28] = Biodistribution in uvea of C57BL/6 mouse bearing mouse B16-F0 cells at 0.74 to 0.92 MBq, iv after 3 hrs; assay type: ADME, organism-based, Uveal tract; conditions: in vivo; method in brief: as §1
[29] = Biodistribution in uvea of C57BL/6 mouse bearing mouse B16-F0 cells at 0.74 to 0.92 MBq, iv after 6 hrs; assay type: ADME, organism-based, Uveal tract; conditions: in vivo; method in brief: as §1
[30] = Biodistribution in uvea of C57BL/6 mouse bearing mouse B16-F0 cells at 0.74 to 0.92 MBq, iv after 72 hrs; assay type: ADME, organism-based, Uveal tract; conditions: in vivo; method in brief: as §1
[31] = Ratio of drug level in tumor to liver of C57BL/6 mouse bearing mouse B16-F0 cells at 0.74 to 0.92 MBq, iv after 24 hrs; assay type: ADME, organism-based; conditions: in vivo; method in brief: as §2
Liver [32] = assay: Biodistribution in liver of C57BL/6 mouse bearing mouse B16-F0 cells at 0.74 to 0.92 MBq, iv after 24 hrs; assay type: ADME, organism-based; conditions: in vivo; method in brief: as §3

| logD [1] | Drug uptake [2] | Drug uptake [3] | Drug uptake [4] | Drug uptake [5] | Drug uptake [6] | Ratio [7] | Ratio [8] | Ratio [9] | Ratio [10] | Ratio [11] | Drug uptake (Brain) | Drug uptake [12] | Drug uptake [13] | Drug uptake [14] | Drug uptake [15] | Drug uptake (Liver [16]) | Drug uptake (Liver [17]) | Drug uptake (Muscle tissue) | Drug uptake (Lung [18]) | Compound | other results |
| --- | --- | --- | --- | --- | --- | --- | --- | --- | --- | --- | --- | --- | --- | --- | --- | --- | --- | --- | --- | --- | --- |
| 0.51 | 23.2 % ID/g | 13.9 % ID/g | 11.4 % ID/g | 8.4 % ID/g | 3.3 % ID/g | 7.69 | 9.86 | 9.03 | 27.14 | 32.18 | 0.35 % ID/g | 43.48 % ID/g | 17.58 % ID/g | 9.76 % ID/g | 9.17 % ID/g | 3.92 % ID/g | 1.49 % ID/g | 0.86 % ID/g | 2.36 % ID/g | CCN(CC)CCNC(=O)c1ccc2cncc([125I])c2n1.Cl.Cl | Drug uptake (Pancreas): 1.78 % ID/g; Drug uptake (Lung [19]): 1.26 % ID/g; Drug uptake (Spleen [20]): 5.38 % ID/g; Drug uptake (Spleen [21]): 0.93 % ID/g; Drug uptake (Kidney [22]): 4.01 % ID/g; Drug uptake (Kidney [23]): 1.51 % ID/g; Drug uptake (Blood [24]): 1.88 % ID/g; Drug uptake (Blood [25]): 1.36 % ID/g; Drug uptake (Thyroid gland [26]): 56.95 % ID/g; Drug uptake (Thyroid gland [27]): 115.66 % ID/g; Drug uptake [28]: 20.3 % ID/g; Drug uptake [29]: 13.15 % ID/g; Drug uptake [30]: 13.06 % ID/g |
| 1.57 | 8.8 % ID/g | 7.5 % ID/g | 7.8 % ID/g | 5 % ID/g | 2 % ID/g | 4.41 | 1.72 | 13.3 | 6 | 31.29 | 1.46 % ID/g | 135.67 % ID/g | 17.09 % ID/g | 16.07 % ID/g | 10.06 % ID/g | 6.44 % ID/g | 1.77 % ID/g | 0.96 % ID/g | 5.17 % ID/g | CCN(CC)CCNC(=O)c1cc2cc([125I])ccc2o1.Cl | Ratio [31]: 11.2; Drug uptake (Liver [32]): 0.45 % ID/g; Drug uptake (Lung [19]): 1.45 % ID/g; Drug uptake (Spleen [20]): 10.68 % ID/g; Drug uptake (Kidney [22]): 6.5 % ID/g; Drug uptake (Kidney [23]): 3.09 % ID/g; Drug uptake (Blood [24]): 1.91 % ID/g; Drug uptake (Blood [25]): 1.28 % ID/g; Drug uptake (Thyroid gland [26]): 40.63 % ID/g; Drug uptake (Thyroid gland [27]): 30.38 % ID/g; Drug uptake [28]: 20.11 % ID/g; Drug uptake [29]: 13.91 % ID/g; Drug uptake [30]: 10.11 % ID/g |
